Experimental data as given in ChEMBL document CHEMBL1208782, “Synthesis and pharmacological validation of a novel series of non-steroidal FXR agonists” (Bioorg Med Chem Lett, 2010).

What was measured:
Glucocorticoid receptor = biological target: T1, Glucocorticoid receptor (Homo sapiens, UniProt P04150); assay: Agonist activity at GR-LBD expressed in HEK293 cells assessed as Gal4-DBD interaction by cellular mammalian one hybrid assay; format: functional, cell-based
T1 sequence (P04150 whole entry): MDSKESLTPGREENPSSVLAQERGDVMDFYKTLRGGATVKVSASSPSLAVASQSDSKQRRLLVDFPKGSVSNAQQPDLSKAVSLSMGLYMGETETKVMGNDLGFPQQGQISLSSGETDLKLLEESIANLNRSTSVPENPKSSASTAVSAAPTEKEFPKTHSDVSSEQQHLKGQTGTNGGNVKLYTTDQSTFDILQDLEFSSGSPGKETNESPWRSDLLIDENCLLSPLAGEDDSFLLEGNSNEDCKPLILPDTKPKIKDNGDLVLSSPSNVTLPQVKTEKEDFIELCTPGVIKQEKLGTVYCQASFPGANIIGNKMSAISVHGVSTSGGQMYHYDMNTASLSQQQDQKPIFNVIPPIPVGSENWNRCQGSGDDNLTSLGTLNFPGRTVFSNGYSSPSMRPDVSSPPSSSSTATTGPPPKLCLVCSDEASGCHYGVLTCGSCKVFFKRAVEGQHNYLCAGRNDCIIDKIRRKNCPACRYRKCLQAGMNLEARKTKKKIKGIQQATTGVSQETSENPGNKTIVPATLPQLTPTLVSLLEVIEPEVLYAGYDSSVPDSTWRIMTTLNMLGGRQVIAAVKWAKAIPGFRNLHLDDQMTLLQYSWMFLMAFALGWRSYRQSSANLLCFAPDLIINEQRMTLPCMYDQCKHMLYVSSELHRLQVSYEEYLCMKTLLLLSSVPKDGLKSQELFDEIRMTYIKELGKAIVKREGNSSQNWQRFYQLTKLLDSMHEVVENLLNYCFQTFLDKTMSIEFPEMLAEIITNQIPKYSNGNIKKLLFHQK

[1] = Plasma concentration in db/db mouse at 1 mg/kg, iv after 5 mins; format: ADME, organism-based; parameters: dose 1 mg/kg, route intravenous; conditions: read-out: Drug uptake
Outline: (§1)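 Single dose to mice, 5 mg/kg po or 1 mg/kg iv. Plasma was sampled at 5, 10, 30, 90 and 240 min. Only parent compound was measured, in ng/mL.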

[2] = Plasma concentration in db/db mouse at 25 mg/kg bid after 4 hrs by LC/MS-MS analysis; format: ADME, organism-based; parameters: dose 25 mg/kg; conditions: read-out: Drug uptake
Outline: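 db/db mice were dosed twice daily for 12 days. Plasma and liver concentrations were determined 4 h and 24 h after the last administration.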

[3] = Drug level in db/db mouse bile measured metabolites as carboxylic acid at 1 mg/kg, iv after 240 mins; format: ADME, organism-based; parameters: dose 1 mg/kg, route intravenous; conditions: in vivo, 4 h
[4] = biological target: T2, Retinoic acid receptor gamma (Homo sapiens) (UniProt P13631); assay: Agonist activity at RARgamma-LBD expressed in HEK293 cells assessed as Gal4-DBD interaction by cellular mammalian one hybrid assay relative to relative to retinoic acid; format: functional, cell-based
T2 sequence (whole entry): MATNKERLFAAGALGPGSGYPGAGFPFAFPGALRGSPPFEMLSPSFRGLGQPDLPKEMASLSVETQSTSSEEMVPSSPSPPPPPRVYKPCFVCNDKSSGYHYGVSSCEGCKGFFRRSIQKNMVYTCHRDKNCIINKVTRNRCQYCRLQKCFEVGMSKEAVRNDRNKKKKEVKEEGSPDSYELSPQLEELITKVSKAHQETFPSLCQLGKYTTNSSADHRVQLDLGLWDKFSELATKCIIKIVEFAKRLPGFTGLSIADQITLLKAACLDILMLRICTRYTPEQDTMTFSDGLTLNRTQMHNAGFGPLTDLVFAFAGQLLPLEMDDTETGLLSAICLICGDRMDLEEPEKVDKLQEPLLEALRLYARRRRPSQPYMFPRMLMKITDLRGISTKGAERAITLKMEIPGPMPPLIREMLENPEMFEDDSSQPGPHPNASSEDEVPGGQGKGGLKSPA

Bile acid receptor = biological target: T3, Bile acid receptor (Homo sapiens, UniProt Q96RI1); assay: Agonist activity at human GST-fused FXR LBD assessed as cofactor peptide interaction with receptor ligand binding domain by FRET assay
T3 sequence (Q96RI1 whole entry): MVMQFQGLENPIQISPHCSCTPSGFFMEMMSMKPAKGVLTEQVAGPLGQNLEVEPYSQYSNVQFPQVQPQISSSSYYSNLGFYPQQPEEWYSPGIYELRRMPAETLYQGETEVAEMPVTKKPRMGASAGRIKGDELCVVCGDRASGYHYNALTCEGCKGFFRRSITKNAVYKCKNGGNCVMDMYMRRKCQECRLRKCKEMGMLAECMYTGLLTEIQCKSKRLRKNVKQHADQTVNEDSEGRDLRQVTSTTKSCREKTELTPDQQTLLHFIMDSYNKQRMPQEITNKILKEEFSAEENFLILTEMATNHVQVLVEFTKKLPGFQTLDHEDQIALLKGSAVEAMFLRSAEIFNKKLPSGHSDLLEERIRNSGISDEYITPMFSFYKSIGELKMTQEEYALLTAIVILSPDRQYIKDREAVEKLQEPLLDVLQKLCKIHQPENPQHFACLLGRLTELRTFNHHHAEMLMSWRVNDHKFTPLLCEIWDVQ

[5] = Plasma concentration in db/db mouse at 1 mg/kg, iv after 90 mins; format: ADME, organism-based; parameters: dose 1 mg/kg, route intravenous; conditions: read-out: Drug uptake; outline: as §1
[6] = biological target: T4, Bile acid receptor (Homo sapiens) (UniProt Q96RI1); assay: Agonist activity at human GST-fused FXR LBD assessed as cofactor peptide interaction with receptor ligand binding domain by FRET assay relative to GW-4064
T4 sequence (whole entry): T3 sequence (Q96RI1 whole entry)

Vitamin D3 receptor = biological target: T5, Vitamin D3 receptor (Homo sapiens, UniProt P11473); assay: Agonist activity at VDR-LBD expressed in HEK293 cells assessed as Gal4-DBD interaction by cellular mammalian one hybrid assay; format: functional, cell-based
T5 sequence (P11473 whole entry): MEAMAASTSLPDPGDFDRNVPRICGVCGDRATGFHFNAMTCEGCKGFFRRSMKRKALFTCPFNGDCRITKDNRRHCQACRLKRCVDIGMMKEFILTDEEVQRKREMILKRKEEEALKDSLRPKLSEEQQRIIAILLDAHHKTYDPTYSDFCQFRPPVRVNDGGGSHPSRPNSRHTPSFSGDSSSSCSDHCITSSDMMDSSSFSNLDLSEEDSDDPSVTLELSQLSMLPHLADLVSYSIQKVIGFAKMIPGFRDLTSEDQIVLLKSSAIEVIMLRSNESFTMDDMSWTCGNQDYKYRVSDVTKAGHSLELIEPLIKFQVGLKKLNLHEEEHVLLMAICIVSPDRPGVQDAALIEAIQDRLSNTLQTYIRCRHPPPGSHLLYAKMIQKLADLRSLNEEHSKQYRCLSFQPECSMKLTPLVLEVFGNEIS

[7] = biological target: T6, Vitamin D3 receptor (Homo sapiens) (UniProt P11473); assay: Agonist activity at VDR-LBD expressed in HEK293 cells assessed as Gal4-DBD interaction by cellular mammalian one hybrid assay relative to vitamin D; format: functional, cell-based
T6 sequence (whole entry): T5 sequence (P11473 whole entry)

[8] = Plasma concentration in db/db mouse at 5 mg/kg, po after 10 mins; format: ADME, organism-based; parameters: dose 5 mg/kg, route oral; conditions: read-out: Drug uptake; outline: as §1

| SMILES | EC50 (Glucocorticoid receptor) [µM] | concentration at 5 min [1] [ng/mL] | concentration at 4 h [2] [nM] | Drug uptake [3] [ng/mL] | Efficacy [4] [%] | EC50 (Bile acid receptor) [µM] | concentration at 1.5 h [5] [ng/mL] | Efficacy [6] [%] | EC50 (Vitamin D3 receptor) [µM] | Efficacy [7] [%] | concentration at 10 min [8] [ng/mL] |
| --- | --- | --- | --- | --- | --- | --- | --- | --- | --- | --- | --- |
| CN(Cc1ccc(C(=O)O)cc1)c1ccc(OCc2c(-c3c(Cl)cccc3Cl)noc2C2CC2)nc1C(F)(F)F | > 10 | 745 | 344 | 173 | 0 | 0.012 | 398 | 109 | > 10 | 0 | 283 |
| CN(Cc1cccc(C(=O)O)c1)c1ccc(OCc2c(-c3c(Cl)cccc3Cl)noc2C2CC2)nc1C(F)(F)F | > 10 |  |  |  | 0 | 0.003 |  | 102 | > 10 | 0 |  |
| CC(C)c1onc(-c2c(Cl)cccc2Cl)c1COc1ccc(N(C)Cc2ccc(C(=O)O)cc2)c(C(F)(F)F)n1 | > 10 | 1620 | 512 | 472 | 0 | 0.022 | 122 | 97 | > 10 | 0 | 92 |
